# Source: PubChem (several laboratories)
# TLR9-MyD88 block = inhibitors of human TLR9-MyD88 binding; Q9NR96+Q99836; inhibition, % at 4.98 µM; CHO BLA complementation TLR9-MyD88, CCF4 FRET ratio; 340,000 tested, 0.21% active;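 active = inhibition above the mean over all tested compounds plus 3 SD, cut at about 21% in these data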;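 note: 0% = DMSO only wells and 100% = clavulanate BLA inhibitor control wells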
# NOD2 RIPK2 PPI = blocks binding of human NOD2 to RIPK2; CHO BLA complementation NOD2-RIPK2, CCF4 ratio; inhibition, % at 4.98 µM; 360,000 tested, 0.38% active; AID 624267; in the data active = inhibition above about 21%;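 note: 0% = vehicle only and 100% = reference blocker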
# TLR4-MyD88 BLA = TLR4-MyD88 interaction inhibition in cells; O00206+Q99836; HeLa CL3-4 TLR4/MyD88 BLA complementation, FRET ratio; inhibition, % at 8.4 µM; 200,000 tested, 0.18% active; AID 861; in the data active = inhibition above about 25%;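 note: 0% = vehicle and 100% = reference inhibitor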
# Target sequence (O00206 whole entry, looked up): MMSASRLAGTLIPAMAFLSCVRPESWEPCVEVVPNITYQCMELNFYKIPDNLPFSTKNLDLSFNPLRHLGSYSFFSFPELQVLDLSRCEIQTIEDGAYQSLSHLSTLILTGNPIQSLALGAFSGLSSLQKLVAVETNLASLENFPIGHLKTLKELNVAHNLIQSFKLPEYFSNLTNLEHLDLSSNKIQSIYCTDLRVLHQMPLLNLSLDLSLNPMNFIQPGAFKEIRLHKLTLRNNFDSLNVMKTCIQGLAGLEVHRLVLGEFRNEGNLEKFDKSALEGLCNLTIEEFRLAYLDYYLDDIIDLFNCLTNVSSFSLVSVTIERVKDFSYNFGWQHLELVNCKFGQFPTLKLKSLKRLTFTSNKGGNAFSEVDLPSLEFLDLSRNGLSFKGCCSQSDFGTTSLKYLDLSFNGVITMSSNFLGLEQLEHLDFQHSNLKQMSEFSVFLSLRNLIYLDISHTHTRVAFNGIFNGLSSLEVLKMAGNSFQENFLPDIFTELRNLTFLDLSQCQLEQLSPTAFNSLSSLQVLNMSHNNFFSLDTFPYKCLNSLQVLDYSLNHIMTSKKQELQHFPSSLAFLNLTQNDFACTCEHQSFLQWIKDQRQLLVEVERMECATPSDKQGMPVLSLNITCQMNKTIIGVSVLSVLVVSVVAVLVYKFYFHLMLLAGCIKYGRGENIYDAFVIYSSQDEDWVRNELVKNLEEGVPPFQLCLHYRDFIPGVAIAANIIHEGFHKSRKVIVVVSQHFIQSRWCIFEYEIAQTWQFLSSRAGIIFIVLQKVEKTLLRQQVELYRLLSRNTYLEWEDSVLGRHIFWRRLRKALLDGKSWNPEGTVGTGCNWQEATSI
# Target sequence (Q99836 whole entry, looked up): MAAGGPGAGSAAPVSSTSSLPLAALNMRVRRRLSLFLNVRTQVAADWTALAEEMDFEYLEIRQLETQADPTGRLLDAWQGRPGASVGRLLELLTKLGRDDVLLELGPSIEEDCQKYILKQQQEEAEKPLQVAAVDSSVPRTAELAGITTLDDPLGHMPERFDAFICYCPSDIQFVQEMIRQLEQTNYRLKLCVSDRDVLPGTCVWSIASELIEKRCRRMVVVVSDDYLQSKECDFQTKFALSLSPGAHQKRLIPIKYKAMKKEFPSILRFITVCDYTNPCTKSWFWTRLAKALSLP
# MC4R ag barr = human MC4R agonism via beta-arrestin. P32245. U2OS MC4R beta-arrestin complementation, luminescence; percent of melanotan II response, DMSO zero. activation, % at 8.9 µM. 360,000 tested, 0.98% active. AID 540308;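 active = activation above a per-plate cutoff, the mean activation of sample wells on that plate plus 3 SD, cut at about 8% in these data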
# beta cell repl = inducers of beta-cell replication in MIN6 cells; 330,000 tested, 0.29% active; proliferation, % at 10 µM; AID 2380; MIN6 cells proliferation, ATPlite luminescence, 48 h; cells starved in 0.2% serum; 100% = growth in 10% serum;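 active = compounds whose signal lies at least 3.5 SD above the mean of all wells on their plate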;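 note: 0% = DMSO-treated cells in low-serum medium and 100% = 10% serum control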
# MC4R antag cAMP = blocks human MC4R cAMP signaling | P32245 | MC4R-expressing cells, MTII-stimulated cAMP, LANCE TR-FRET | inhibition, % at 6.5 µM | 360,000 tested, 0.48% active | AID 540295;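 active = inhibition above its plate's cutoff, the mean of tested wells on that plate plus 3 SD, cut at about 29% in these data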;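 note: 0% = Melanotan II alone and 100% = Melanotan II plus saturating MCL0020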
#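 Test system: U2OS cells stably expressing human melanocortin 4 receptor (MC4R); also added: Melanotan II challenge; compound: 6.5 µM single dose; timing: 30-min compound preincubation, 1-h Melanotan II challenge, 1-h detection, room temperature; signal: Eu-cAMP/anti-cAMP TR-FRET, emission 671 nm; repeats: one well per compound, no replicates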
# Numbers without * were called inactive; · = no result shown. Most compounds without a hit are left out; they make up all but 2.1% or so of the library.
SMILES,TLR9-MyD88 block,NOD2 RIPK2 PPI,TLR4-MyD88 BLA,MC4R ag barr,beta cell repl,MC4R antag cAMP
CCCCCCCCCCS(=O)(=O)N/N=C/c1ccc(O)cc1,0,-2,0,9.0*,-6,2
Cc1cccc(C(=O)Oc2ccccc2/C=N/Nc2ccc([N+](=O)[O-])cc2)c1,-9,1,15,9.2*,·,9
COc1ccc(/C=C/C(=O)Nc2cc(C)nn2-c2nc3ccccc3n2Cc2cccc([N+](=O)[O-])c2)cc1,-12,-9,-8,8.6*,0,-2
O=C(COC(=O)Cc1cccc(C(F)(F)F)c1)NC(=O)NC1CCCC1,-13,9,·,8.3*,-5,4
O=C(COc1ccc(/C=N/NC(=O)c2cc3ccccc3o2)cc1Br)Nc1ccccc1,1,-5,4,53*,-4,6
Cc1cc(C)n2c(NC3CCCCC3)c(-c3ccccn3)nc2n1,·,6,·,·,·,·
CCc1ccc(N2CC(C(=O)NCc3ccc4c(c3)OCO4)CC2=O)cc1 (centres undefined),1,-9,1,-1,0,5
COc1ccccc1CCC(=O)OCC(=O)NCc1ccc(OC)c(OC)c1,-2,6,·,1,0,17
Cc1oc(C(=O)O)cc1COc1ccc2c3c(c(=O)oc2c1C)CCC3,-6,0,-1,3,-1,1
Cc1cccc(NCC(=O)N/N=C/c2ccc(Br)cc2)c1,-1,-4,-2,8.4*,-4,0
Cc1ccccc1CNC(=O)CN(c1cccc([N+](=O)[O-])c1)S(C)(=O)=O,2,-14,1,1,1,30*
O=C(NCCN1CCN(S(=O)(=O)c2ccccc2)CC1)C(=O)Nc1ccc(F)cc1,-5,1,·,-1,-3,6
CC(C)(C)C(=O)Nc1nc2cc3c(cc2s1)OCO3,-4,9,·,-1,-5,6
Oc1ccc(Cl)cc1C1=Nc2ccccc2N=C(c2ccco2)C1,-7,-2,14,9.0*,-4,6
COc1cccc(Sc2nc(-c3ccccc3)ncc2S(C)(=O)=O)c1,8,-5,·,2,5,5
COc1ccc(OC2C(=O)N(CCc3ccc(OC)c(OC)c3)C2c2ccc3c(c2)OCO3)cc1 (centres undefined),-13,1,4,3,5,23
CC(C)(C)[C@H]1COC(=O)[C@H](Cc2ccc(F)cc2)CC/C=C/C[C@@H](CC(=O)N[C@H](CO)Cc2ccccc2)C(=O)N1,-3,-3,·,0,-3,8
CCCCCCCCCC[n+]1cccc2c3ccccc3ccc21,7,10,10,49*,·,-17
O=C1c2[nH]nc(-c3ccccc3O)c2C(c2ccc(F)cc2)N1Cc1ccco1 (centres undefined),4,0,-5,13*,-6,-1
Cc1ccc(NC(=S)N/N=C/c2c(C)nn(-c3ccccc3)c2N2CCCC2)cc1,3,4,7,8.6*,0,12
Cc1ccc(Cl)cc1N1CCN(S(=O)(=O)c2ccc(-c3ccc(=O)[nH]n3)o2)CC1,-10,-4,·,2,0,6
Cc1ccc(-c2ccc(=O)n(CC(=O)N3CCN(c4cccc(C)c4)C(C)C3)n2)cc1 (centres undefined),-3,10,-9,7,-3,17
O=C(Nc1ccc(N2CCN(c3ncccc3C(F)(F)F)CC2)nc1)c1cccs1,-4,6,·,9.6*,-3,3
C=C(CN(C)C)C(=O)c1ccc2c(c1)OCO2,-1,4,·,-3,·,31*
CCN(C(=O)COC(=O)CCC(=O)c1cccs1)c1ccccc1,7,-9,·,-1,2,3
COc1ccc(C(=O)c2c(N)sc3c2CCN(C)C3)cc1,2,-7,·,0,8.0*,-2
CCC(=O)N1CCN(c2nc(CC)nc3sc4c(c23)CCCC4)CC1,-3,-11,·,0,-3,18
O=C(/C=C/c1cccc([N+](=O)[O-])c1)c1ccc([N+](=O)[O-])o1,8,5,·,-3,·,30*
CCOC(=O)N1CCN(C(=O)c2ccccc2NC(=O)c2ccc(F)cc2)CC1,-4,-3,-20,8.4*,-4,3
COc1ccc2[nH]c(=O)c(CN(CC3CCCO3)S(=O)(=O)c3ccccc3F)cc2c1 (centres undefined),-5,4,·,-1,-3,0
